One data set concerns COS-7. Description: Cytotoxicity against African green monkey COS7 cells assessed as reduction in cell viability at 200 uM after 48 hrs by WST1 assay. The class given is cell-based. The settings on record: chlorocebus aethiops, cos-7, 48 h. (In general: Tetrazolium dyes change colour on reduction, which living cells bring about.)
A further data set relates to NHDF. Kind of data set: Cytotoxicity against HDF assessed as reduction in cell viability at 200 uM after 48 hrs by WST1 assay. The settings on record: human. Type of data set: cell-based.
The species named for data set [1] is Mus musculus. Description: Mutation read through activity at premature termination codon TGA-containing mouse dystrophin gene exon 23 nucleotide sequence expressed in African green monkey COS7 cells assessed as ratio of luciferase activity to beta-galactosidase activity at 200 uM after 48 hrs by dual luciferase reporter gene assay relative to control. The class given is cell-based. The gist of the method: (§1)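 COS-7 cells carrying a dual-reporter plasmid (β-galactosidase and luciferase genes joined by a TGA-containing stop sequence). Compounds were tested at 200 μM; the dose-dependent series ran 10–200 μM. Activity is reported as a ratio relative to D-MEM control, as mean ± SD, n = 3.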

Data set [2] is filed under the species Mus musculus. Kind of data set: Mutation read through activity at premature termination codon TAG-containing mouse dystrophin gene exon 23 nucleotide sequence expressed in African green monkey COS7 cells assessed as ratio of luciferase activity to beta-galactosidase activity at 200 uM after 48 hrs by dual luciferase reporter gene assay relative to control. The class given is cell-based. A general note: Reporter assays use an easily measured gene product as a stand-in for the process of interest.

The species named for data set [3] is Mus musculus. Description: Mutation read through activity at premature termination codon TAA-containing mouse dystrophin gene exon 23 nucleotide sequence expressed in African green monkey COS7 cells assessed as ratio of luciferase activity to beta-galactosidase activity at 200 uM after 48 hrs by dual luciferase reporter gene assay relative to control. Type of data set: cell-based.

In data set [4] the test system is Mus musculus. Description: Mutation read through activity in READ mouse on C57/BL6 background expressing premature termination codon TGA-containing mouse dystrophin gene exon 23 nucleotide sequence gene exon 23 assessed as ratio of luciferase activity to beta-galactosidase activity at 1 mg/20g body weight, sc administered daily for 7 days measured post last dose by dual luciferase reporter gene assay relative to control. The class given is functional. The method, boiled down: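 READ mice carry a dual reporter split by a PTC. Subcutaneous injection into the abdominal region at 1 mg in 0.2 mL saline per 20 g body weight, daily for 7 days. Negative control: saline. Positive control: arbekacin. Readthrough reported as mean ± SD.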

Data set [5] concerns Mus musculus. Description: Acute toxicity in B10 mouse assessed as change in body weight at 10 mg/day/20g body weight, sc for 14 days and measured on 1 to 7 and 14 days. Type of data set: organism-based. The settings on record: in vivo, 336 h. The gist of the method: (§2)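 Single subcutaneous injection into the abdominal region of B10 mice at 10 mg day–1 20 g–1 body weight, given only once. Body weight tracked over 2 weeks. Treated group n = 4; saline-injected B10 mice (n = 3) served as controls.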

The target in the next data set is T1, Liver carboxylesterase (Sus scrofa, UniProt Q29550).
T1 sequence (Q29550 whole entry): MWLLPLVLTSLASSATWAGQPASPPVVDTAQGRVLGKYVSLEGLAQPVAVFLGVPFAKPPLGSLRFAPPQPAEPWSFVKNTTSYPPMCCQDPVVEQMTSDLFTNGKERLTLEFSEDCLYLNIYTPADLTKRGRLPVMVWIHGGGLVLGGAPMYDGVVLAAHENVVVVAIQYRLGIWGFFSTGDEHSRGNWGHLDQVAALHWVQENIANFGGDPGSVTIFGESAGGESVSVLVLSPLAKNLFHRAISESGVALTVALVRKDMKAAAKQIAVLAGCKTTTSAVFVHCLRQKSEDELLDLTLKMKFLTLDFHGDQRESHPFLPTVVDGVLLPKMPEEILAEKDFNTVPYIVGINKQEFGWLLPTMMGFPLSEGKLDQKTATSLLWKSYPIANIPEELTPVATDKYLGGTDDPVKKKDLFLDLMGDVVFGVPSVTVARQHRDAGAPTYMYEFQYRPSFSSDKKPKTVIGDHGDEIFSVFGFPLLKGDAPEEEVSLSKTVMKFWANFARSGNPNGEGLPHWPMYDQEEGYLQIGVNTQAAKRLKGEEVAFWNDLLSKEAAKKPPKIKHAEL
Kind of data set: Prodrug conversion assessed as porcine liver esterase-mediated TCP-126 formation at 2 mM up to 6 hrs by RP-HPLC method. The class given is ADME. The settings on record: pig, isolated protein, 2000 µM, TDE = time-dependent effect. The method, boiled down: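 Incubated with porcine liver esterase (110 units/mL) in 100 mM phosphate buffer, pH 7.4, at 37 °C. Reaction mixtures were analysed by RP-HPLC over time for conversion to the parent compound. The new metabolite peak was collected and identified by high-resolution MS.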

For data set [6], the species on record is Mus musculus. Description: Mutation read through activity at premature termination codon TGA-containing mouse dystrophin gene exon 23 nucleotide sequence expressed in African green monkey COS7 cells assessed as ratio of luciferase activity to beta-galactosidase activity after 48 hrs by dual luciferase reporter gene assay relative to control. The class given is cell-based. The gist of the method: as §1

The species named for data set [7] is Mus musculus. Description: Mutation read through activity at premature termination codon TGA-containing mouse dystrophin gene exon 23 nucleotide sequence expressed in African green monkey COS7 cells assessed as ratio of luciferase activity to beta-galactosidase activity at 200 uM after 48 hrs by dual luciferase reporter gene assay relative to control relative to in-frame control containing TGG. The class given is cell-based.

A short description of data set [8]: Stability in 100 mM phosphate buffer (pH 7.4) assessed as parent compound remaining at 200 uM measured after 6 hrs in absence of esterase by RP-HPLC and high-resolution mass spectrometry method.
Data set [9] deals with Mus musculus. Description: Acute toxicity in B10 mouse assessed reduction in body weight at 10 mg/day/20g body weight, sc for 14 days and measured on day 1. Type of data set: organism-based. Particulars: in vivo, 336 h. The gist of the method:
as §2

`CN[C@@H]1[C@@H](O)[C@@H](O[C@H]2[C@H](O)[C@@H](O[C@H]3O[C@H]([C@H](C)O)[C@@H](O)[C@H](O)[C@H]3N)[C@H](N)C[C@@H]2N)OC[C@]1(C)O`: the Activity result with COS-7 and in the data set with NHDF was “Non-Toxic” in each case. In the data set filed under Mus musculus [1], the fold change (FC) stood at 7.2.

On to `CC(C)C[C@H](N)C(=O)N[C@@H](CCCN)CC(=O)NN(C)CC(=O)OCc1cccc(Cl)c1`, for which the Activity result in the data set on COS-7 and in the data set with NHDF was “Non-Toxic” in each case. The fold change (FC) in the data set filed under Mus musculus [1] came out at 5.37.

As for `CC(C)C[C@H](N)C(=O)N[C@@H](CCCN)CC(=O)NN(C)CC(=O)O`, the Activity result in the data set with COS-7 and in the data set with NHDF was “Non-Toxic” each time. For the same compound, the values for the fold change (FC) in the data set filed under Mus musculus [2], in the data set listed under Mus musculus [3] and in the data set filed under Mus musculus [1] were 1.3, 1.11 and 2.25 to 2.72, respectively.

Regarding `CN(CC(=O)O)NC(=O)C[C@H](CCCN)NC(=O)CN`, the fold change (FC) in the data set filed under Mus musculus [1] came to 2.1.

For the compound `NCC[C@H](O)C(=O)N[C@@H]1C[C@H](N)[C@@H](O[C@H]2O[C@H](CN)CC[C@H]2N)[C@H](O)[C@H]1O[C@H]1O[C@H](CO)[C@@H](O)[C@H](N)[C@H]1O` [ARBEKACIN], the “fold change (FC)” value in the data set on Mus musculus [4] is recorded as 1.94.

As for `CC(C)C[C@H](N)C(=O)N[C@@H](CCCN)CC(=O)NN(C)CC(=O)OCc1ccccc1Br`, the Activity result was “Non-Toxic” in the data set with Mus musculus [5]; “Non-Toxic” with COS-7; “Non-Toxic” with NHDF; “Dose-dependent effect” in the data set listed under Mus musculus [6]; 2.69% in the data set listed under Mus musculus [7]; “Toxic” in the data set on Mus musculus [9]. For the same compound, the “fold change (FC)” value was 1.59 in the data set with Mus musculus [4], 2.55 in the data set filed under Mus musculus [2], 1.22 in the data set filed under Mus musculus [3] and 8.84 to 8.89 in the data set filed under Mus musculus [1]. The Drug metabolism result on Liver carboxylesterase is listed as “Tde”. Also, the amount remaining at 6 h, 200 µM in [8] stood at 99%.

For the compound `CN(CC(=O)O)NC(=O)C[C@H](N)C[C@@H](O)CN`, in the data set listed under Mus musculus [1], the fold change (FC) was 1.54.

As to `CC(C)C[C@@H](N)C(=O)N[C@@H](CCCN)CC(=O)NN(C)CC(=O)O`, the fold change (FC) in the data set filed under Mus musculus [1] turned out to be 1.3.

Turning to `CC(C)[C@H](N)C(=O)N[C@@H](CCCN)CC(=O)NN(C)CC(=O)O`, the fold change (FC) in the data set filed under Mus musculus [1] turned out to be 1.87.

Take `CN(CC(=O)O)NC(=O)C[C@H](CCCN)NC(=O)[C@@H](N)Cc1ccc(O)cc1`: the fold change (FC) in the data set listed under Mus musculus [1] was 1.92.

For `COc1cccc(COC(=O)CN(C)NC(=O)C[C@H](CCCN)NC(=O)[C@@H](N)CC(C)C)c1`, the Activity entry with COS-7 and in the data set with NHDF was “Non-Toxic” each time. Besides, the fold change (FC) in the data set listed under Mus musculus [1] was found to be 5.15.

On to `CC(C)C[C@H](O)C(=O)N[C@@H](CCCN)CC(=O)NN(C)CC(=O)O`, for which the fold change (FC) in the data set filed under Mus musculus [1] is 1.33.

With `CC(C)C[C@H](N)C(=O)N[C@@H](CCCN)CC(=O)NN(C)CC(=O)OCc1ccccc1`, the Activity result with COS-7 and in the data set with NHDF was “Non-Toxic” each time. Also, in the data set filed under Mus musculus [1], the fold change (FC) is 8.92.

With `CN(CC(=O)O)NC(=O)C[C@H](CCCN)NC(=O)[C@@H](N)Cc1ccccc1`, the fold change (FC) in the data set listed under Mus musculus [1] stood at 2.13.

Consider `CC(C)C[C@H](N)C(=O)N[C@@H](CCCN)CC(=O)NN(C)CC(=O)OCc1ccccc1[N+](=O)[O-]`, for which the Activity result in the data set on COS-7 and in the data set with NHDF was “Non-Toxic” throughout. For the same compound, the fold change (FC) in the data set listed under Mus musculus [1] was found to be 9.15.

The share remaining is the share of the starting amount still present when the sample was taken.

(Values after ChEMBL document CHEMBL4130526, “Structure-Activity Relationship Study of Leucyl-3-epi-deoxynegamycin for Potent Premature Termination Codon Readthrough” (ACS Med Chem Lett, 2017).)
